Data from ChEMBL document CHEMBL4411261, “Down-Regulation of the Androgen Receptor by G-Quadruplex Ligands Sensitizes Castration-Resistant Prostate Cancer Cells to Enzalutamide” (J Med Chem, 2018).
Active and inactive are the calls of the source. No cut-off for these calls is given here.

What was measured:
Quadruplex DNA [1] = assay: Stabilization of 5'-FAM/3'-TAMRA labelled AR1 G-quadruplex oligonucleotide (unknown origin) assessed as change in melting temperature t1/2 at 1 uM after 16 hrs in presence of 100 mM K+ by FRET assay; format: nucleic-acid assay
How it was run: (§1)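 FRET melting: FAM/TAMRA dual-labelled oligos (0.25 μM) folded in 10 mM lithium cacodylate pH 7.4 with 100 mM KCl (95 °C 5 min, cooled 4 h); ligand added at 1 μM final, 16 h room temperature. FAM emission followed 30−95 °C at 1 °C/min; curves normalized 0 to 1, T1/2 at 0.5 fraction.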

Quadruplex DNA [2] = assay: Stabilization of 5'-FAM/3'-TAMRA labelled AR3 G-quadruplex oligonucleotide (unknown origin) assessed as change in melting temperature t1/2 at 1 uM after 16 hrs in presence of 100 mM K+ by FRET assay; format: nucleic-acid assay; how it was run: as §1
[3] = Stabilization of 5'-FAM/3'-TAMRA labelled CTATAGCGCGCTATAG dsDNA (unknown origin) assessed as change in melting temperature t1/2 at 1 uM after 16 hrs in presence of 100 mM K+ by FRET assay; how it was run: as §1
CWR22R [4] = assay: Cytotoxicity against human 22Rv1 cells expressing full length androgen receptor H875Y point mutant assessed as reduction in cell viability after 48 hrs by MTS assay; format: functional, cell-based; conditions: 22Rv1, 48 h
How it was run: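 Cells kept in RPMI-1640 with 10% fetal calf serum, 37 °C, 5% CO2. Seeded, after 24 h treated with 0.0001, 0.001, 0.01, 0.1, 1 and 10 μM compound (DMSO stocks freshly diluted in medium) for 48 h. MTS added 4 h, absorbance 490 nm; IC50 from curves of % viability inhibition versus DMSO-treated cells against log concentration.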

[5] = Drug uptake in human PNT1A cells at 160 nM after 24 hrs by DAPI staining-based fluorescence microscopic analysis; format: ADME, cell-based; conditions: 0.16 µM
Quadruplex DNA [6] = assay: Stabilization of AR G-quadruplex oligonucleotide in human LNCAP cells assessed as down-regulation of KLK3 mRNA expression at IC50 after 48 hrs by RT-PCR analysis; format: cell-based
How it was run: (§2)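 Transcripts quantified by TaqMan real-time PCR with RNaseP as normalizer; relative quantity versus untreated cells by the 2−ΔΔCt method. Panel genes measured with a 92-gene cancer-mechanism TaqMan array.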

Quadruplex DNA [7] = assay: Stabilization of AR G-quadruplex oligonucleotide in human 22Rv1 cells assessed as reduction in AR-FL protein level by immunoblotting assay; format: cell-based
Quadruplex DNA [8] = assay: Stabilization of AR G-quadruplex oligonucleotide in human 22Rv1 cells assessed as reduction in AR-Vs protein level by immunoblotting assay; format: cell-based
Quadruplex DNA [9] = assay: Stabilization of AR3 G-quadruplex oligonucleotide (unknown origin) assessed as melting temperature at 16 uM after 16 hrs in presence of 100 mM K+ by CD spectra analysis (reference value: 78.8 +/- 1.7 degreeC); format: nucleic-acid assay
Quadruplex DNA [10] = assay: Stabilization of AR G-quadruplex oligonucleotide in human 22Rv1 cells assessed as down-regulation of MAX mRNA expression at IC50 after 48 hrs by RT-PCR analysis; format: cell-based; how it was run: as §2
Quadruplex DNA [11] = assay: Stabilization of AR G-quadruplex oligonucleotide in human 22Rv1 cells assessed as up-regulation of WNT1 mRNA expression at IC50 after 48 hrs by RT-PCR analysis; format: cell-based; how it was run: as §2
Quadruplex DNA [12] = assay: Stabilization of AR G-quadruplex oligonucleotide in human PC3 cells assessed as down-regulation of ITGB3 mRNA expression at IC50 after 48 hrs by RT-PCR analysis; format: cell-based
How it was run: (§3)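 PC-3 cells (RPMI-1640, 10% fetal calf serum) exposed at an equitoxic concentration. Expression of 92 cancer-mechanism genes measured on TaqMan Arrays. Change versus untreated cells computed by 2−ΔΔCt, with RNaseP as normalizer.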

Quadruplex DNA [13] = assay: Stabilization of AR G-quadruplex oligonucleotide in human DU145 cells assessed as down-regulation of ITGB3 mRNA expression at IC50 after 48 hrs by RT-PCR analysis; format: cell-based; how it was run: as §2
Quadruplex DNA [14] = assay: Stabilization of AR G-quadruplex oligonucleotide in human DU145 cells assessed as down-regulation of MAX mRNA expression at IC50 after 48 hrs by RT-PCR analysis; format: cell-based; how it was run: as §2
Quadruplex DNA [15] = assay: Stabilization of AR G-quadruplex oligonucleotide in human DU145 cells assessed as up-regulation of WNT1 mRNA expression at IC50 after 48 hrs by RT-PCR analysis; format: cell-based; how it was run: as §2
CWR22R [16] = assay: Synergistic cytotoxicity against human 22Rv1 cells expressing full length androgen receptor H875Y point mutant assessed as reduction in cell viability at 0.001 to 0.1 uM after 72 hrs in presence of Enzalutamide by MTS assay based CI-Fa plot analysis; format: functional
How it was run: (§4)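 Cells in RPMI-1640 with 10% fetal calf serum were exposed to ligand (0.001−0.1 μM) plus enzalutamide (0.5−50 μM) at a fixed ratio, five concentrations, for 72 h at 37 °C, 5% CO2. Viability read by MTS absorbance at 490 nm after 4 h. Combination index computed at ED50 and ED75 by the Chou–Talalay method.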

CWR22R [17] = assay: Synergistic cytotoxicity against human 22Rv1 cells expressing full length androgen receptor H875Y point mutant assessed as combination index for reduction in cell viability measured at ED50 Enzalutamide at 0.001 to 0.1 uM after 72 hrs by MTS assay based Chou and Talay's plot analysis; format: functional; how it was run: as §4
CWR22R [18] = assay: Effect on c-MYC mRNA expression in human 22Rv1 cells at IC50 after 48 hrs by RT-PCR analysis; format: functional, cell-based; how it was run: as §2
CWR22R [19] = assay: Effect on JUN mRNA expression in human 22Rv1 cells at IC50 after 48 hrs by RT-PCR analysis; format: functional, cell-based; how it was run: as §2
PC-3 [20] = assay: Effect on c-MYC mRNA expression in human PC3 cells at IC50 after 48 hrs by RT-PCR analysis; format: functional, cell-based; how it was run: as §2
DU-145 = assay: Effect on c-MYC mRNA expression in human DU145 cells at IC50 after 48 hrs by RT-PCR analysis; format: functional, cell-based; how it was run: as §2
Quadruplex DNA [21] = assay: Stabilization of AR G-quadruplex oligonucleotide in human LNCAP cells assessed as reduction in PSA protein level by immunoblotting assay; format: cell-based
How it was run: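 Lysate proteins immunoblotted. Vinculin or β-actin used as loading control, peroxidase-linked secondary antibodies, ECL chemiluminescent detection, autoradiography, densitometric scan. Untreated cells received DMSO.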

Quadruplex DNA [22] = assay: Stabilization of AR G-quadruplex oligonucleotide in human 22Rv1 cells assessed as up-regulation of BAX mRNA expression at IC50 after 48 hrs by RT-PCR analysis; format: cell-based; how it was run: as §2
Quadruplex DNA [23] = assay: Stabilization of AR G-quadruplex oligonucleotide in human PC3 cells assessed as down-regulation of BAX mRNA expression at IC50 after 48 hrs by RT-PCR analysis; format: cell-based; how it was run: as §3
PC-3 [24] = assay: Synergistic cytotoxicity against human PC3 cells assessed as ED75 for Enzalutamide at 0.001 to 0.1 uM after 72 hrs by MTS assay
PC-3 [25] = assay: Synergistic cytotoxicity against human PC3 cells assessed as combination index for reduction in cell viability measured at ED75 Enzalutamide at 0.001 to 0.1 uM after 72 hrs by MTS assay based Chou and Talay's plot analysis

CN(C)CCCn1c(=O)c2ccc3c(=O)n(CCCN(C)C)c(=O)c4c5[nH]c6ccccc6[nH]c5c(c1=O)c2c34.Cl.Cl
ΔTm (Quadruplex DNA [1]): 20.5 °C
ΔTm (Quadruplex DNA [2]): 31 °C
ΔTm [3]: 1 °C
IC50 (CWR22R [4]): 10 nM
Drug uptake [5]: Active
Activity (Quadruplex DNA [6]): Active
Activity (Quadruplex DNA [7]): Active
Activity (Quadruplex DNA [8]): Active
Tm (Quadruplex DNA [9]): > 90 °C
Activity (Quadruplex DNA [10]): Active
Activity (Quadruplex DNA [11]): Active
Activity (Quadruplex DNA [12]): Active
Activity (Quadruplex DNA [13]): Active
Activity (Quadruplex DNA [14]): Active
Activity (Quadruplex DNA [15]): Active
CI (CWR22R [16]): <0.5
CI (CWR22R [17]): <1
Activity (CWR22R [18]): inactive
Activity (CWR22R [19]): inactive
Activity (PC-3 [20]): inactive
Activity (DU-145): inactive
Activity (Quadruplex DNA [21]): Active
Activity (Quadruplex DNA [22]): Active
Activity (Quadruplex DNA [23]): Active
ED75 (PC-3 [24]): 21100 nM
CI (PC-3 [25]): >1
